From ChEMBL document CHEMBL4834423, “Discovery of AG-270, a First-in-Class Oral MAT2A Inhibitor for the Treatment of Tumors with Homozygous MTAP Deletion” (J Med Chem, 2021)

What was measured:
KP-4 [1] = assay: Anticancer activity in MTAP-null human KP-4 cells xenografted mouse model assessed as tumor growth inhibition at 10 mg/kg, po qd treated for 38 days relative to control; format: functional; settings: KP-4, po, 912 h, time 38 day, read-out: TGI
Procedure, shortened: (§1)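 Subcutaneous KP4 MTAP-null xenograft mice, 12 per arm (60 animals), dosed orally once daily on days 24−38 at 10−200 mg/kg. Tumor SAM levels and plasma compound exposure were monitored; plasma sampled up to 24 h after the last dose. Mean tumor volume and body weight change were tracked; error bars are SEM.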

KP-4 [2] = assay: Anticancer activity in MTAP-null human KP-4 cells xenografted mouse model assessed as tumor growth inhibition at 100 mg/kg, po qd treated for 38 days relative to control; format: functional; settings: KP-4, po, 912 h, time 38 day, read-out: TGI; procedure, shortened: as §1
[3] = Toxicity in MTAP-null human KP-4 cells xenografted mouse model assessed as body weight change at 10 to 200 mg/kg, po qd treated for 38 days; format: organism-based; settings: in vivo, 912 h, dose 10-200 mg/kg, time 38 day; procedure, shortened: as §1
HCT-116 [4] = assay: cells; settings: Homo sapiens, HCT-116, 96 h
[5] = Oral bioavailability in dog at 5 mg/kg; format: ADME, organism-based, Canis lupus familiaris; settings: in vivo
[6] = molecular target: S-adenosylmethionine synthase isoform type-2 (Homo sapiens, UniProt P31153); assay: Inhibition of recombinant human MAT2A expressed in baculovirus infected Sf9 cells assessed as S-adenosyl methionine production using L-methionine as substrate incubated for 60 mins followed by substrate addition and measured after 60 mins relative to control; design: concentration or dose not given beside the values
S-adenosylmethionine synthase isoform type-2, sequence (P31153 whole entry, looked up, canonical isoform): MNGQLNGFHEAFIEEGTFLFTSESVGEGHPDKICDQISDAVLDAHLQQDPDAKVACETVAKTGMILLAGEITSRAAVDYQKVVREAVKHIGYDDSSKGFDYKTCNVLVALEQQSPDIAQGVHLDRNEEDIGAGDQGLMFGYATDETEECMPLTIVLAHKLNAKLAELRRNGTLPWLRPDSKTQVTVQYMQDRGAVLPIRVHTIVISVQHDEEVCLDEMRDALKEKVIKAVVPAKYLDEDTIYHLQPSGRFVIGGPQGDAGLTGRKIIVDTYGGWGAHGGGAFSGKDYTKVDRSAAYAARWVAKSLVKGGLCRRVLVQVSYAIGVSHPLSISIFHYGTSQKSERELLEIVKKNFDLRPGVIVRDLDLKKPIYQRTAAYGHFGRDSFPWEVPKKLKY

KP-4 [7] = assay: Anticancer activity in MTAP-null human KP-4 cells xenografted mouse model assessed as inhibition of SAM production at 30 mg/kg, po qd treated for 38 days relative to control; format: functional; settings: KP-4, po, 912 h, time 38 day; procedure, shortened: as §1
KP-4 [8] = assay: Anticancer activity in MTAP-null human KP-4 cells xenografted mouse model assessed as tumor growth inhibition at 30 mg/kg, po qd treated for 38 days relative to control; format: functional; settings: KP-4, po, 912 h, time 38 day, read-out: TGI; procedure, shortened: as §1
[9] = Solubility of compound at pH 2; format: physicochemical; settings: buffer
Cytochrome P450 2C9 = Cytochrome P450 2C9 (Homo sapiens, UniProt P11712); assay: Inhibition of CYP2C9 (unknown origin); format: ADME
Cytochrome P450 2C9, sequence (P11712 whole entry): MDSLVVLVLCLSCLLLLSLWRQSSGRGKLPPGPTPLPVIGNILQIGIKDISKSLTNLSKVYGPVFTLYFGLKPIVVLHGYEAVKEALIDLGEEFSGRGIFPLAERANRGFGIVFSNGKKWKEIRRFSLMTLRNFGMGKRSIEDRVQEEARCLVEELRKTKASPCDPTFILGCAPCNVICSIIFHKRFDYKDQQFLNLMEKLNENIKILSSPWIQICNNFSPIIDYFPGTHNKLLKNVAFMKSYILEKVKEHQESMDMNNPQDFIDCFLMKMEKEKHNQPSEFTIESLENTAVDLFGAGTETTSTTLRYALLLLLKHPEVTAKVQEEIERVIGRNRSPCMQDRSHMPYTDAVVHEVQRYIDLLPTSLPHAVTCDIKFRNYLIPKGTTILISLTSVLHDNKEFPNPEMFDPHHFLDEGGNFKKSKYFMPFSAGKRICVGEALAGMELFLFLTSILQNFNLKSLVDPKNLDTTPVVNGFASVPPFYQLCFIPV

PXR (NR1I2) = molecular target: T1, PXR (NR1I2) (Homo sapiens, UniProt O75469); assay: Transactivation of PXR in human HepG2 cells relative to rifampicin; format: cell-based; settings: read-out: Activity
T1 sequence (O75469 whole entry): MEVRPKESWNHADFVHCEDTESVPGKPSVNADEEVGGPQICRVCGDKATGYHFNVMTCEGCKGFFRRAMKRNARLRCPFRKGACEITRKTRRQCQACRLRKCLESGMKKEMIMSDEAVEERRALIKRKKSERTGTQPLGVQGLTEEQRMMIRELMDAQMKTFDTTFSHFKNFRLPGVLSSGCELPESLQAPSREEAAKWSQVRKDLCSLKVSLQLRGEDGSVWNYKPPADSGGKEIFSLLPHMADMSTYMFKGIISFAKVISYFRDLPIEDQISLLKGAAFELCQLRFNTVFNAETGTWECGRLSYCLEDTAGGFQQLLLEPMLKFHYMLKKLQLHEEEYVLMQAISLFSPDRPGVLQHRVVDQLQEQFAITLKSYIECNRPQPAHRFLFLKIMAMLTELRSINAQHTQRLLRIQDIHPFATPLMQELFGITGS

Cytochrome P450 2C19 [10] = molecular target: T2, Cytochrome P450 2C19 (Homo sapiens, UniProt P33261); assay: Inhibition of CYP2C19 (unknown origin) assessed as inactivation relative to control; format: ADME
T2 sequence (P33261 whole entry): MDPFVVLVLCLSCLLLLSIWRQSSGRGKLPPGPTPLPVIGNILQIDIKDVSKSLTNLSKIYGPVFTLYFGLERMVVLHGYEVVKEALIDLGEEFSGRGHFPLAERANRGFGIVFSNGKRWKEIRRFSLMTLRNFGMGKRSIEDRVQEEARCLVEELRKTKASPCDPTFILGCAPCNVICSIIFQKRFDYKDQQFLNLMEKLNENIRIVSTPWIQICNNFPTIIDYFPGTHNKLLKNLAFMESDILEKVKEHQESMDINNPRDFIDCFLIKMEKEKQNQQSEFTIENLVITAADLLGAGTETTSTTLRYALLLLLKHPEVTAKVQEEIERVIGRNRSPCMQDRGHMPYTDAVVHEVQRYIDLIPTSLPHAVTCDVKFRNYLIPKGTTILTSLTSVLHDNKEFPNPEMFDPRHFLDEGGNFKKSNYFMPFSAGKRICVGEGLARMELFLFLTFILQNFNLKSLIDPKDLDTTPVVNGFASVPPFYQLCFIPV

KP-4 [11] = assay: Anticancer activity in MTAP-null human KP-4 cells xenografted mouse model assessed as tumor growth inhibition at 200 mg/kg, po qd treated for 38 days relative to control; format: functional; settings: KP-4, po, 912 h, time 38 day, read-out: TGI; procedure, shortened: as §1
Cytochrome P450 2C19 [12] = molecular target: T2, Cytochrome P450 2C19; assay: Inhibition of CYP2C19 (unknown origin); format: ADME
[13] = Solubility of compound at pH 7.4; format: physicochemical; settings: buffer
[14] = molecular target: T3, UDP-glucuronosyltransferase 1A1 (Homo sapiens, UniProt P22309); assay: Inhibition of UGT1A1 (unknown origin); format: ADME
T3 sequence (P22309 whole entry): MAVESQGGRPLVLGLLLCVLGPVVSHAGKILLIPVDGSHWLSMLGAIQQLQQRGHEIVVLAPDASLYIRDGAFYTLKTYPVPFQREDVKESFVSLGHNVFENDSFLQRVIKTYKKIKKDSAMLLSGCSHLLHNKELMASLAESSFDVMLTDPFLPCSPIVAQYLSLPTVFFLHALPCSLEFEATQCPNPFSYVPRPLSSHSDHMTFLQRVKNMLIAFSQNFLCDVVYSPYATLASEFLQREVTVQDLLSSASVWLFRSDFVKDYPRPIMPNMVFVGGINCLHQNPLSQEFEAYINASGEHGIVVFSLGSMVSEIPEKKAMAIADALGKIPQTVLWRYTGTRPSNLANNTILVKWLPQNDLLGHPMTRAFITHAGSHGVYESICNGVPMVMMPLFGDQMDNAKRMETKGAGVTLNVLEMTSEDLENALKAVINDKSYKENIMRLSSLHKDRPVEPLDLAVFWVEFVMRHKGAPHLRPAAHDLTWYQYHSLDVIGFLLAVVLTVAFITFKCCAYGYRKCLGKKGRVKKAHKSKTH

[15] = Protein binding in dog plasma assessed as unbound fraction; format: ADME, cell-free, Canis lupus familiaris
HCT-116 [16] = assay: Anticancer activity in MTAP-null human HCT116 cells xenografted mouse model assessed as tumor growth inhibition at 10 mg/kg, po qd treated for 38 days relative to control; format: functional; settings: HCT-116, po, 912 h, time 38 day, read-out: TGI
[17] = Oral bioavailability in rat at 5 mg/kg; format: ADME, organism-based; settings: in vivo
[18] = Protein binding in rat plasma assessed as unbound fraction; format: ADME, cell-free
[19] = Protein binding in human plasma assessed as unbound fraction; format: ADME, cell-free
KP-4 [20] = assay: Anticancer activity in MTAP-null human KP-4 cells xenografted mouse model assessed as inhibition of SAM production at 100 mg/kg, po qd treated for 38 days relative to control; format: functional; settings: KP-4, po, 912 h, time 38 day; procedure, shortened: as §1

- IC50 (HCT-116 [4]): 257 nM
- bioavailability [5]: 48%
- inhibition [6]: 91%
- solubility [9]: < 0.5 µM
- IC50 (Cytochrome P450 2C9): > 10000 nM
- Emax (PXR (NR1I2)): 22%
- INH (Cytochrome P450 2C19 [10]): > 50 µM
- IC50 (Cytochrome P450 2C19 [12]): > 10000 nM
- solubility [13]: < 0.1 µM
- IC50 [14]: 1100 nM
- fraction unbound [15]: 0.028
- bioavailability [17]: 92%
- fraction unbound [18]: 0.016
- fraction unbound [19]: 0.015
SMILES: COc1ccc(-c2c(Nc3ccccn3)[nH]c3c(C4=CCCCC4)c(-c4ccccc4)nn3c2=O)cc1
- inhibition in vivo at 10 mg/kg (KP-4 [1]): 36%
- inhibition in vivo at 100 mg/kg (KP-4 [2]): 66%
- Activity [3]: Non-Toxic
- inhibition in vivo at 30 mg/kg (KP-4 [7]): 44.7%
- inhibition in vivo at 30 mg/kg (KP-4 [8]): 48%
- inhibition in vivo at 200 mg/kg (KP-4 [11]): 67%
- inhibition in vivo at 10 mg/kg (HCT-116 [16]): 75%
- inhibition in vivo at 100 mg/kg (KP-4 [20]): 63.5%
